In ChEMBL document CHEMBL4689842, “EUbOPEN Chemogenomics Library wave 1” (2021):

Tested on: Fibroblast
Test: Multiplex assay against human fibroblast
Assay type: toxicity, cell-based
Procedure, shortened: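 Hoechst33342, BioTracker Green Microtubule Cytoskeleton Dye, MitoTracker Red and Annexin V Alexa Fluor 680 were added to live cells at seeding, and imaging on a CQ1 microscope at 37°C and 5% CO2 followed compound addition. Gating by CellPathfinder machine learning separated cells into Hoechst high-intensity objects or normal cells, then normal cells into healthy, pyknosed or fragmented nuclei, then pyknosed cells into mitotic or apoptotic. Per cents of healthy-nucleus cells are reported for the tubulin, mitochondrial-mass and membrane-permeability phenotypes.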

[1] = 12 h, 1 µM, compound concentration 1 uM, replicate 1
[2] = 12 h, 1 µM, compound concentration 1 uM, replicate 2
[3] = 12 h, 10 µM, compound concentration 10 uM, replicate 1
[4] = 12 h, 10 µM, compound concentration 10 uM, replicate 2
[5] = 24 h, 1 µM, compound concentration 1 uM, replicate 1
[6] = 24 h, 1 µM, compound concentration 1 uM, replicate 2
[7] = 24 h, 10 µM, compound concentration 10 uM, replicate 1
[8] = 24 h, 10 µM, compound concentration 10 uM, replicate 2
[9] = 48 h, 1 µM, compound concentration 1 uM, replicate 1
[10] = 48 h, 1 µM, compound concentration 1 uM, replicate 2
[11] = 48 h, 10 µM, compound concentration 10 uM, replicate 1
[12] = 48 h, 10 µM, compound concentration 10 uM, replicate 2

## CN1C2CCC1CC(OC(c1ccc(F)cc1)c1ccc(F)cc1)C2.Cl (centres undefined)
[1]
  Population Apoptotic (%): 53%
  Population Fragmented Nuclei (%): 26%
  Population Healthy Nuclei (%): 45%
  Population Hoechst High Intensity Objects (%): 12%
  Population Membrane Permeable-Phenotype (%): 21%
  Population Mitochondria Different-Phenotype (%): 11%
  Population Mitotic Cells (%): 46%
  Population Normal (%): 87%
  Population Pyknosed Nuclei (%): 27%
  Population Tubulin-Different-Phenotype (%): 52%
  Total Cell Count: 106
[2]
  Population Apoptotic (%): 100%
  Population Fragmented Nuclei (%): 5%
  Population Healthy Nuclei (%): 92%
  Population Hoechst High Intensity Objects (%): 2%
  Population Membrane Permeable-Phenotype (%): 3%
  Population Mitochondria Different-Phenotype (%): 4%
  Population Mitotic Cells (%): 0%
  Population Normal (%): 97%
  Population Pyknosed Nuclei (%): 1%
  Population Tubulin-Different-Phenotype (%): 8%
  Total Cell Count: 69
[3]
  Population Apoptotic (%): 64%
  Population Fragmented Nuclei (%): 31%
  Population Healthy Nuclei (%): 50%
  Population Hoechst High Intensity Objects (%): 9%
  Population Mitochondria Different-Phenotype (%): 37%
  Population Mitotic Cells (%): 36%
  Population Normal (%): 90%
  Population Pyknosed Nuclei (%): 18%
  Population Tubulin-Different-Phenotype (%): 68%
  Total Cell Count: 148
[4]
  Population Apoptotic (%): 80%
  Population Fragmented Nuclei (%): 8%
  Population Healthy Nuclei (%): 78%
  Population Hoechst High Intensity Objects (%): 6%
  Population Membrane Permeable-Phenotype (%): 10%
  Population Mitochondria Different-Phenotype (%): 89%
  Population Mitotic Cells (%): 20%
  Population Normal (%): 93%
  Population Pyknosed Nuclei (%): 13%
  Population Tubulin-Different-Phenotype (%): 49%
  Total Cell Count: 78
[5]
  Population Apoptotic (%): 53%
  Population Fragmented Nuclei (%): 24%
  Population Healthy Nuclei (%): 58%
  Population Hoechst High Intensity Objects (%): 13%
  Population Membrane Permeable-Phenotype (%): 26%
  Population Mitochondria Different-Phenotype (%): 4%
  Population Mitotic Cells (%): 46%
  Population Normal (%): 86%
  Population Pyknosed Nuclei (%): 17%
  Population Tubulin-Different-Phenotype (%): 58%
  Total Cell Count: 99
[6]
  Population Apoptotic (%): 20%
  Population Fragmented Nuclei (%): 3%
  Population Healthy Nuclei (%): 90%
  Population Hoechst High Intensity Objects (%): 2%
  Population Membrane Permeable-Phenotype (%): 4%
  Population Mitotic Cells (%): 80%
  Population Normal (%): 97%
  Population Pyknosed Nuclei (%): 6%
  Population Tubulin-Different-Phenotype (%): 8%
  Total Cell Count: 82
[7]
  Population Apoptotic (%): 38%
  Population Fragmented Nuclei (%): 38%
  Population Healthy Nuclei (%): 45%
  Population Hoechst High Intensity Objects (%): 17%
  Population Membrane Permeable-Phenotype (%): 15%
  Population Mitochondria Different-Phenotype (%): 40%
  Population Mitotic Cells (%): 61%
  Population Normal (%): 82%
  Population Pyknosed Nuclei (%): 15%
  Population Tubulin-Different-Phenotype (%): 60%
  Total Cell Count: 160
[8]
  Population Apoptotic (%): 80%
  Population Fragmented Nuclei (%): 16%
  Population Healthy Nuclei (%): 64%
  Population Hoechst High Intensity Objects (%): 3%
  Population Membrane Permeable-Phenotype (%): 6%
  Population Mitochondria Different-Phenotype (%): 78%
  Population Mitotic Cells (%): 20%
  Population Normal (%): 96%
  Population Pyknosed Nuclei (%): 19%
  Population Tubulin-Different-Phenotype (%): 25%
  Total Cell Count: 107
[9]
  Population Apoptotic (%): 28%
  Population Fragmented Nuclei (%): 34%
  Population Healthy Nuclei (%): 52%
  Population Hoechst High Intensity Objects (%): 13%
  Population Membrane Permeable-Phenotype (%): 22%
  Population Mitochondria Different-Phenotype (%): 1%
  Population Mitotic Cells (%): 71%
  Population Normal (%): 86%
  Population Pyknosed Nuclei (%): 12%
  Population Tubulin-Different-Phenotype (%): 45%
  Total Cell Count: 126
[10]
  Population Apoptotic (%): 0%
  Population Healthy Nuclei (%): 64%
  Population Hoechst High Intensity Objects (%): 11%
  Population Membrane Permeable-Phenotype (%): 9%
  Population Mitochondria Different-Phenotype (%): 6%
  Population Mitotic Cells (%): 100%
  Population Normal (%): 88%
  Population Pyknosed Nuclei (%): 0%
  Population Tubulin-Different-Phenotype (%): 47%
  Total Cell Count: 127
[11]
  Population Apoptotic (%): 80%
  Population Fragmented Nuclei (%): 47%
  Population Healthy Nuclei (%): 45%
  Population Hoechst High Intensity Objects (%): 25%
  Population Membrane Permeable-Phenotype (%): 9%
  Population Mitochondria Different-Phenotype (%): 27%
  Population Mitotic Cells (%): 20%
  Population Normal (%): 74%
  Population Pyknosed Nuclei (%): 7%
  Population Tubulin-Different-Phenotype (%): 78%
  Total Cell Count: 191
[12]
  Population Apoptotic (%): 100%
  Population Fragmented Nuclei (%): 64%
  Population Healthy Nuclei (%): 35%
  Population Hoechst High Intensity Objects (%): 16%
  Population Membrane Permeable-Phenotype (%): 11%
  Population Mitochondria Different-Phenotype (%): 18%
  Population Mitotic Cells (%): 0%
  Population Normal (%): 83%
  Population Pyknosed Nuclei (%): 0%
  Population Tubulin-Different-Phenotype (%): 79%
  Total Cell Count: 259
